Measured values taken from ChEMBL document CHEMBL3046367, “Potent and specific bactericidal effect of juglone (5-hydroxy-1,4-naphthoquinone) on the fire blight pathogen Erwinia amylovora” (J Agric Food Chem, 2012).
In brackets after ≈: the same amount, converted by molar mass. Activity calls are given as the source filed them. No cut-off for these calls is given here.

Legend:
Erwinia amylovora [1] = assay: Bactericidal activity against Erwinia amylovora 295/93 assessed as growth inhibition in King's B full medium measured at pH 7.2 after overnight incubation by suspension culture assay; type: functional
Summary of the method: (§1)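 Growth inhibition in suspension culture in King's B medium (peptone, K2HPO4, MgSO4, glycerol; pH 7.2). Overnight culture diluted to OD600 0.2, compound added from stocks in ethanol or DMSO (up to 5% v/v) beside solvent controls; 28 °C, 200 rpm; OD600 read at 0–8 h every 2 h and at 15 or 24 h. MIC = lowest concentration giving complete growth inhibition after overnight incubation; at least triplicate.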

Erwinia amylovora [2] = assay: Bactericidal activity against Erwinia amylovora bv.4 assessed as growth inhibition after 10 min; type: functional; conditions: bv.4, 10 min
Pantoea agglomerans = assay: Bactericidal activity against Pantoea agglomerans 599 assessed as growth inhibition at pH 7.2 by suspension culture assay; type: functional; summary of the method: as §1
Erwinia amylovora [3] = assay: Bactericidal activity against Erwinia amylovora 513 assessed as growth inhibition at pH 7.2 by suspension culture assay; type: functional; summary of the method: as §1
Erwinia tasmaniensis = assay: Bactericidal activity against Erwinia tasmaniensis 37/10 assessed as growth inhibition at pH 7.2 by suspension culture assay; type: functional; summary of the method: as §1
Erwinia amylovora [4] = assay: Bactericidal activity against Erwinia amylovora 872 assessed as growth inhibition at pH 7.2 by suspension culture assay; type: functional; summary of the method: as §1
Erwinia amylovora [5] = assay: Bactericidal activity against Erwinia amylovora 295/93 at 10 uM after 30 min; type: functional, organism-based
Summary of the method: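 Bactericidal versus bacteriostatic test: about 10^5 E. amylovora cells in suspension culture exposed to 10 μM for 30 min, then plated on King's B medium to check for surviving colonies.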

Erwinia amylovora [6] = assay: Bactericidal activity against Erwinia amylovora 295/93 assessed as colony growth inhibition at 25 uM at pH 7.2 by plating assay in presence of 0.5 mg/l mushroom tyrosinase; type: functional, organism-based
Erwinia amylovora [7] = assay: Bactericidal activity against Erwinia amylovora 797 assessed as growth inhibition at pH 7.2 by suspension culture assay; type: functional; summary of the method: as §1
Erwinia amylovora [8] = assay: Bactericidal activity against Erwinia amylovora 894 assessed as growth inhibition at pH 7.2 by suspension culture assay; type: functional; summary of the method: as §1
Erwinia amylovora [9] = assay: Bactericidal activity against Erwinia amylovora 562 assessed as growth inhibition at pH 7.2 by suspension culture assay; type: functional; summary of the method: as §1
Erwinia amylovora [10] = assay: Bactericidal activity against Erwinia amylovora 295/93 assessed as growth inhibition at pH 4.5 after overnight incubation by suspension culture assay; type: functional
Summary of the method: (§2)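 E. amylovora 295/93 grown in King's B medium brought to pH values between 4 and 8 with 1 M HCl or NaOH before sterilisation. Culture set to OD600 0.2, 28 °C, 200 rpm, OD600 monitored over time; solvent controls run in parallel.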

Erwinia amylovora [11] = assay: Bactericidal activity against Erwinia amylovora 295/93 assessed as growth inhibition at 10 uM preincubated for 1 hr with visible light by suspension culture assay; type: functional, organism-based
Summary of the method: (§3)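 1 mM stock in ethanol exposed for 1 h to bright sunlight (UV plus visible) or to sunlight behind a UV-blocking glass screen; dark-kept solution as control. Added at nominal 10 μM to growing E. amylovora suspension cultures; growth followed by OD600.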

Erwinia amylovora [12] = assay: Bactericidal activity against Erwinia amylovora 657 assessed as growth inhibition at pH 7.2 by suspension culture assay; type: functional; summary of the method: as §1
Erwinia amylovora [13] = assay: Bactericidal activity against Erwinia amylovora 792 assessed as growth inhibition at pH 7.2 by suspension culture assay; type: functional; summary of the method: as §1
Pseudomonas fluorescens = assay: Bactericidal activity against Pseudomonas fluorescens A506 assessed as growth inhibition at pH 7.2 by suspension culture assay; type: functional; summary of the method: as §1
Erwinia amylovora [14] = assay: Bactericidal activity against Erwinia amylovora 295/93 assessed as growth inhibition applied as spray solution; type: functional, organism-based
Erwinia amylovora [15] = assay: Bactericidal activity against Erwinia amylovora 871 assessed as growth inhibition at pH 7.2 by suspension culture assay; type: functional; summary of the method: as §1
Erwinia amylovora [16] = assay: Bactericidal activity against mixture of two strains of Erwinia amylovora 295/93 and 763 inoculated in Malus x domestica cv. Gala flowers assessed as prevention of infection at 0.01 mM applied two times at 2 hr after bacterial exposure measured after 8 to 10 days by In vitro flower inoculation assay; type: functional, 295/93/763
Summary of the method: (§4)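 Gala flowers (balloon stage, from greenhouse-forced potted trees) opened on 10% sucrose at 28 °C for 24 h, in series of 20. Each inoculated with 1 μL of a 1×10^7 CFU/mL mix of strains 295/93 and 763 on the styles. After 2 h, sprayed twice with 150 μL; water as negative control. Kept at 70% humidity and 22 °C, with a water-plus-fungicide spray at day 2. Infected flowers per series scored at 8–10 days; assay valid only if water controls reached ≥50% infection.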

Erwinia billingiae = assay: Bactericidal activity against Erwinia billingiae 6830 assessed as growth inhibition at pH 7.2 by suspension culture assay; type: functional; summary of the method: as §1
Erwinia amylovora [17] = assay: Bactericidal activity against Erwinia amylovora 295/93 assessed as colony growth inhibition at 25 uM at pH 4.5 by plating assay in presence of 0.5 mg/l mushroom tyrosinase; type: functional, organism-based
Erwinia amylovora [18] = assay: Bactericidal activity against Erwinia amylovora 793 assessed as growth inhibition at pH 7.2 by suspension culture assay; type: functional; summary of the method: as §1
Erwinia amylovora [19] = assay: Bactericidal activity against Erwinia amylovora 846 assessed as growth inhibition at pH 7.2 by suspension culture assay; type: functional; summary of the method: as §1
Erwinia pyrifoliae = assay: Bactericidal activity against Erwinia pyrifoliae 4171 assessed as growth inhibition at pH 7.2 by suspension culture assay; type: functional; summary of the method: as §1
Erwinia amylovora [20] = assay: Bactericidal activity against Erwinia amylovora 363 assessed as growth inhibition at pH 7.2 by suspension culture assay; type: functional; summary of the method: as §1
Erwinia amylovora [21] = assay: Bactericidal activity against Erwinia amylovora 295/93 assessed as inhibition of bacterial growth under infection conditions in hrp gene expression inducing medium at pH 7.0 after overnight incubation by suspension culture assay; type: functional
Summary of the method: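 E. amylovora 295/93 started at OD600 0.2, 28 °C with shaking, OD600 followed. MIC = lowest concentration completely inhibiting growth after overnight incubation, beside solvent controls.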

Erwinia amylovora [22] = assay: Bactericidal activity against Erwinia amylovora 893 assessed as growth inhibition at pH 7.2 by suspension culture assay; type: functional; summary of the method: as §1
Erwinia amylovora [23] = assay: Bactericidal activity against Erwinia amylovora 295/93 assessed as growth inhibition at 2.5 uM at pH 4.0 to 8.0 by suspension culture assay; type: functional, organism-based; summary of the method: as §2
Escherichia coli = assay: Bactericidal activity against Escherichia coli assessed as growth inhibition at pH 7.2 by suspension culture assay; type: functional; summary of the method: as §1
Erwinia amylovora [24] = assay: Bactericidal activity against Erwinia amylovora 385R assessed as growth inhibition at pH 7.2 by suspension culture assay; type: functional; summary of the method: as §1
Erwinia amylovora [25] = assay: Bactericidal activity against Erwinia amylovora 237R assessed as growth inhibition at pH 7.2 by suspension culture assay; type: functional; summary of the method: as §1
Erwinia amylovora [26] = assay: Bactericidal activity against Erwinia amylovora 627 assessed as growth inhibition at pH 7.2 by suspension culture assay; type: functional; summary of the method: as §1
Bacillus subtilis = assay: Bactericidal activity against Bacillus subtilis NCTC 10315 assessed as growth inhibition at pH 7.2 by suspension culture assay; type: functional; summary of the method: as §1
Erwinia piriflorinigrans = assay: Bactericidal activity against Erwinia piriflorinigrans 5888 assessed as growth inhibition at pH 7.2 by suspension culture assay; type: functional; summary of the method: as §1
Erwinia amylovora [27] = assay: Bactericidal activity against Erwinia amylovora 782 assessed as growth inhibition at pH 7.2 by suspension culture assay; type: functional; summary of the method: as §1
Erwinia amylovora [28] = assay: Bactericidal activity against 2x10^8 CFU/mL Erwinia amylovora 295/93 cells assessed as late restarting of growth from surviving cells at <10 uM by suspension culture assay; type: functional, organism-based
Erwinia amylovora [29] = assay: Bactericidal activity against Erwinia amylovora 295/93 assessed as growth inhibition at 10 uM preincubated for 1 hr with UV/visible light by suspension culture assay; type: functional, organism-based; summary of the method: as §3
[30] = system: Pectobacterium carotovorum; assay: Bactericidal activity against Pectobacterium carotovorum NCPB 312 assessed as growth inhibition at pH 7.2 by suspension culture assay; type: functional; summary of the method: as §1
[31] = Activity of Agaricus bisporus (mushroom) tyrosinase assessed as drug oxidation by photometric analysis; type: ADME
Erwinia amylovora [32] = assay: Bactericidal activity against mixture of two strains of Erwinia amylovora 295/93 and 763 inoculated in Malus x domestica cv. Gala flowers assessed as prevention of infection at 0.06% applied two times at 2 hr after bacterial exposure measured after 8 to 10 days by In vitro flower inoculation assay; type: functional, 295/93/763; summary of the method: as §4

## CC1=C(C)C(=O)C(C)=C(C)C1=O
Erwinia amylovora [1]
  MIC: inactive

## COc1cc(O)c2c(c1)C(=O)c1cc(C)cc(O)c1C2=O
Erwinia amylovora [1]
  MIC: inactive

## Cc1cc(O)c2c(c1)C(=O)c1cc(O)cc(O)c1C2=O
Erwinia amylovora [1]
  MIC: inactive

## Cc1cc(O)c2c(c1)C(=O)c1cccc(O)c1C2=O
Erwinia amylovora [1]
  MIC: inactive

## O=C(O)c1cc(O)c2c(c1)C(=O)c1cccc(O)c1C2=O
Erwinia amylovora [1]
  MIC: inactive

## O=C1C(O)=C(C2=C(O)C(=O)c3ccccc3C2=O)C(=O)c2ccccc21
Erwinia amylovora [1]
  MIC: inactive

## O=C1c2cccc(O)c2C(=O)c2c(O)cc(CO)cc21
Erwinia amylovora [1]
  MIC: inactive

## O=C1c2ccccc2C(=O)c2c1cc(S(=O)(=O)O)c(O)c2O
Erwinia amylovora [1]
  MIC: inactive

## O=C1c2ccccc2C(=O)c2c1ccc(O)c2O
Erwinia amylovora [1]
  MIC: inactive

## O=C1c2ccccc2C(=O)c2ccccc21
Erwinia amylovora [1]
  MIC: inactive

## O=C1C=CC(=O)C=C1 [BENZOQUINONE]
Erwinia amylovora [2]
  MIC: 10 µM (≈ 1.08 µg/mL)
Erwinia amylovora [1]
  MIC: 100 µM (≈ 10.8 µg/mL)

## O=C1C=CC(=O)c2c(O)cccc21 [JUGLONE]
Pantoea agglomerans
  MIC: 500 µM (≈ 87.1 µg/mL)
Erwinia amylovora [3]
  MIC: 10 µM (≈ 1.74 µg/mL)
Erwinia tasmaniensis
  MIC: 500 µM (≈ 87.1 µg/mL)
Erwinia amylovora [4]
  MIC: 20 µM (≈ 3.48 µg/mL)
Erwinia amylovora [5]
  Activity: Active
Erwinia amylovora [6]
  growth inhibition (GI): inactive
Erwinia amylovora [7]
  MIC: 20 µM (≈ 3.48 µg/mL)
Erwinia amylovora [8]
  MIC: 10 µM (≈ 1.74 µg/mL)
Erwinia amylovora [9]
  MIC: 10 µM (≈ 1.74 µg/mL)
Erwinia amylovora [10]
  MIC: 2.5 µM (≈ 0.435 µg/mL)
Erwinia amylovora [11]
  growth inhibition (GI): Active
Erwinia amylovora [12]
  MIC: 10 µM (≈ 1.74 µg/mL)
Erwinia amylovora [13]
  MIC: 10 µM (≈ 1.74 µg/mL)
Pseudomonas fluorescens
  MIC: > 1000 µM
Erwinia amylovora [14]
  growth inhibition (GI): Active
Erwinia amylovora [15]
  MIC: 10 µM (≈ 1.74 µg/mL)
Erwinia amylovora [16]
  Efficacy: 67%
Erwinia billingiae
  MIC: 1000 µM (≈ 174 µg/mL)
Erwinia amylovora [1]
  MIC: 10 µM (≈ 1.74 µg/mL)
Erwinia amylovora [17]
  growth inhibition (GI): Active
Erwinia amylovora [18]
  MIC: 10 µM (≈ 1.74 µg/mL)
Erwinia amylovora [19]
  MIC: 20 µM (≈ 3.48 µg/mL)
Erwinia pyrifoliae
  MIC: 20 µM (≈ 3.48 µg/mL)
Erwinia amylovora [20]
  MIC: 20 µM (≈ 3.48 µg/mL)
Erwinia amylovora [21]
  MIC: 5 µM (≈ 0.871 µg/mL)
Erwinia amylovora [22]
  MIC: 10 µM (≈ 1.74 µg/mL)
Erwinia amylovora [23]
  growth inhibition (GI): inactive
Escherichia coli
  MIC: 1000 µM (≈ 174 µg/mL)
Erwinia amylovora [24]
  MIC: 10 µM (≈ 1.74 µg/mL)
Erwinia amylovora [25]
  MIC: 10 µM (≈ 1.74 µg/mL)
Erwinia amylovora [26]
  MIC: 20 µM (≈ 3.48 µg/mL)
Bacillus subtilis
  MIC: 50 µM (≈ 8.71 µg/mL)
Erwinia piriflorinigrans
  MIC: 500 µM (≈ 87.1 µg/mL)
Erwinia amylovora [27]
  MIC: 10 µM (≈ 1.74 µg/mL)
Erwinia amylovora [28]
  Activity: Active
Erwinia amylovora [29]
  growth inhibition (GI): inactive
[30]
  MIC: 500 µM (≈ 87.1 µg/mL)
[31]
  Activity: Active

## O=C1C=C(O)C(=O)c2ccccc21 [LAWSONE]
Erwinia amylovora [1]
  MIC: 2500 µM (≈ 435 µg/mL)

## CC1=CC(=O)c2ccccc2C1=O [MENADIONE]
Erwinia amylovora [1]
  MIC: 250 µM (≈ 43 µg/mL)

## O=C1C=CC(=O)c2c(O)ccc(O)c21 [NAPHTHAZALIN]
Erwinia amylovora [1]
  MIC: 10 µM (≈ 1.9 µg/mL)

## CC1=CC(=O)c2c(O)cccc2C1=O [PLUMBAGIN]
Erwinia amylovora [1]
  MIC: 100 µM (≈ 18.8 µg/mL)

## CC(C)=CC[C@@H](O)C1=CC(=O)c2c(O)ccc(O)c2C1=O [SHIKONIN]
Erwinia amylovora [1]
  MIC: 100 µM (≈ 28.8 µg/mL)

## CN[C@@H]1[C@H](O[C@H]2[C@H](O[C@H]3[C@H](O)[C@@H](O)[C@H](N=C(N)N)[C@@H](O)[C@@H]3N=C(N)N)O[C@@H](C)[C@]2(O)C=O)O[C@@H](CO)[C@H](O)[C@H]1O [STREPTOMYCIN]
Erwinia amylovora [1]
  MIC: 10 µM (≈ 5.82 µg/mL)
Erwinia amylovora [32]
  Efficacy: 75%
